Experimental findings from ChEMBL document CHEMBL1147086, “Composite synthetic lethal identification of membrane traffic inhibitors” (Proc Natl Acad Sci U S A, 2007) are described below.

Holding throughout (format): organism-based
Details in all cases: in vivo

Data set [1] relates to Saccharomyces cerevisiae. Nature of the data set: Toxicity against wild type yeast MDY326 assessed as 2 fold reduction of cell growth at 130 uM.
The test system of data set [2] is Saccharomyces cerevisiae. The data set is described as follows: Toxicity against wild type yeast MDY326 assessed as 2 fold reduction of cell growth at 95 uM. The gist of the method:
(§1)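 Wild-type strain MDY326 (pdr5Δ snq2Δ) diluted to OD600 0.0003 in YPD, compound serially diluted into 30 μl cultures, grown 18–24 h at 30°C humidified; OD490 read after vortexing, normalized to untreated/DMSO wells; value is the concentration producing 2-fold growth inhibition.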

Data set [3] concerns Saccharomyces cerevisiae. The data set is described as follows: Toxicity against wild type yeast MDY326 assessed as 2 fold reduction of cell growth at 14 uM. The essentials: as §1

Regarding `CC(=O)c1ccc(N2CCN(CC3CCCC3)CC2)cc1`, the Activity entry in data set [1] was “Toxic”.

`CC(=O)c1ccc(N2CCN(Cc3cccc(F)c3)CC2)cc1`: in data set [2], the Activity result was “Toxic”.

`CC(=O)c1ccc(N2CCN(Cc3cccc(Cl)c3Cl)CC2)cc1`: the Activity entry in data set [3] is on record as “Toxic”.
